High-throughput results from PubChem BioAssay.
Hits are enriched below; roughly 5% of the tested compounds scored in any of these assays.
UPR XBP1 act – adaptive UPR (XBP1) activation; CHO-XBP1 luciferase reporter, IRE1-XBP1 UPR activation, luminescence; percent of tunicamycin response, DMSO as zero; hit rate 0.33% among 330,000; activation, % at 20 µM;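 active = versus positive control, 20 µM dose yields 30% or more activation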;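 note: 100% = tunicamycin at 10 µg/mL and 0% = DMSO only wells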
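Material: CHO cell line with stable XBP1 luciferase reporter; schedule: 16-18 h cell attachment at 37 °C, then 6 h compound exposure; signal: glow luminescence from Steady-Glo reagent; medium: serum-containing F12 medium, 10% FBS; benchmarks: tunicamycin 10 µg/mL and vehicle-only wells; read-out: percent activation relative to tunicamycin reference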
CSC inhib – blocks cancer stem cells | cancer stem cell-like cells viability, luminescence | inhibition, % at 7.5 µM | hit rate 1.1% among 300,000; in the data active = inhibition above about 75%; tested in HMLE shEcad cells
UPR CHOP act – apoptotic UPR (CHOP) activation | activation, % at 10 µM | hit rate 0.34% among 330,000 | CHO-CHOP luciferase reporter, luminescence; percent of tunicamycin response over DMSO baseline;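 active = at 10 µM dose, activation of 40% or more, normalized to positive control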;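 note: 100% = tunicamycin at 10 µg/mL and 0% = DMSO alone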
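System: CHO CHOP reporter cells. Amount: 500 cells per well. Buffer or medium: F12 medium, 10% FBS. Compound dosing: one dose, 10 µM in 0.5% DMSO. Incubation: 6 h compound exposure at 37 °C after overnight seeding. Technique: Steady-Glo luciferase luminescence. Benchmarks: tunicamycin and DMSO controls.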
Beta apoptosis – blocks beta cell apoptosis. protection from apoptosis, % (no concentration beside the values). INS-1E cytokine-induced death, ATP luminescence, 48 h; percent of positive-control rescue, neutral wells zero. hit rate 0.8% among 300,000. AID 435005;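 active = Every replicate reaches about 75%, or at least half do and their mean reaches it too, limit read from the data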;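 note: 0% = cytokine-treated negative control wells and 100% = positive control rescue; higher means more ATP so stronger rescue from cytokine killing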
T cruzi inh – blocks replication of Trypanosoma cruzi; T. cruzi beta-gal in NIH3T3, luminescence, 90 h; inhibition, % (concentration not given with the values); hit rate 1.4% among 300,000; AID 1885;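 active = mean inhibition across valid replicates above about 55%, limit read from the data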;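 note: signal also drops with host cell toxicity which is not excluded here; 0% = plate median of DMSO wells and 100% = zero luminescence signal; higher percent means less beta-gal luminescence so fewer parasites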
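System: mouse NIH/3T3 fibroblasts infected with β-gal-expressing T. cruzi Tulahuen C4 / Input: NIH/3T3 cells, 5,000 per well / Buffer or medium: Low-serum DMEM with 2% FBS / Probe or stimulus: 5000 reporter trypomastigotes per well / Schedule: ≥90 h infection period, 3 h prior cell attachment / Measured by: GalScreen luminescence, 60 min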
Mdm2-MdmX inh – human Mdm2/MdmX binding inhibition; O15151+Q00987; SaOS-2 split-luciferase Mdm2/MdmX complementation, luminescence; inhibition, % at 8 µM; hit rate 3% among 330,000;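 active = inhibition of at least 50% at 8 µM in the primary screen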
Mdm2-MdmX conf – confirmation of human Mdm2/MdmX interaction inhibitors; shares compounds with Mdm2-MdmX inh; Mdm2-MdmX binding, luminescent assay; inhibition, % at 8 µM; hit rate 55% among 10,000; AID 489028; in the data active = inhibition above about 40%
FLuc counter – full-length luciferase inhibition in Mdm2/MdmX counter-screen; shares compounds with Mdm2-MdmX inh; SaOS-2 full-length luciferase counterscreen, luminescence; inhibition, % at 8 µM; hit rate 77% among 6,200; AID 504607;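 active = mean inhibition at 8 µM reaching about 37%, which flags the compound as non-specific, limit read from the data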;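 note: p53-null SaOS-2 cells with luciferase driven by a doxycycline-inducible promoter; compound on cells about two nights before reading with doxycycline added after day one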
* hit, by the source's call.

For CC1(C)N=C(SCC(=O)Nc2ccc(Cl)cc2)C(c2ccc(Cl)cc2)=N1 the results were UPR XBP1 act 1, CSC inhib 39, UPR CHOP act -1, Beta apoptosis -17, T cruzi inh 42, Mdm2-MdmX inh 56* and Mdm2-MdmX conf 13.
For O=C(c1cc(-c2cccs2)nn1-c1ccccc1)N1CCN(S(=O)(=O)c2ccccc2)CC1 the results were UPR XBP1 act -2, CSC inhib 53, UPR CHOP act 3, Beta apoptosis 8, T cruzi inh 13, Mdm2-MdmX inh 55*, Mdm2-MdmX conf 38 and FLuc counter 92*.
Screening Oc1ccc(Cl)cc1Cc1cc(Cl)ccc1O returned UPR XBP1 act -8, CSC inhib 114*, UPR CHOP act 0, Beta apoptosis 24, T cruzi inh -7, Mdm2-MdmX inh 87*, Mdm2-MdmX conf 60* and FLuc counter 48*.
CC(C)(C)c1ccc(C(=O)CCC(=O)OCC(=O)NCCc2ccc(S(N)(=O)=O)cc2)cc1 was read as UPR XBP1 act 0, UPR CHOP act 0, Beta apoptosis -1 and Mdm2-MdmX inh 9.
Screening CC(C)(C)NC(=O)COC(=O)c1c2c(nc3ccccc13)CCC2 returned UPR XBP1 act -4, CSC inhib 4, UPR CHOP act 4, Beta apoptosis 1, T cruzi inh 0 and Mdm2-MdmX inh 1.
For COc1ccc(NC(=O)N2CCN(c3cccc(C(F)(F)F)c3)CC2)cc1 the results were UPR XBP1 act -1, CSC inhib 7, UPR CHOP act -2, Beta apoptosis 2, T cruzi inh -13 and Mdm2-MdmX inh 27.
`Cc1ccccc1Cn1c(C)nc2ccc([N+](=O)[O-])cc2c1=O` gave UPR XBP1 act -5, CSC inhib 3, UPR CHOP act 0, Beta apoptosis -6, T cruzi inh 5 and Mdm2-MdmX inh -3.
CCCc1nc(NCC2CCCO2)c2nnn(Cc3ccccc3)c2n1 (stereo not drawn) was read as UPR XBP1 act 2, CSC inhib -10, UPR CHOP act -2, Beta apoptosis 5, T cruzi inh 13 and Mdm2-MdmX inh 8.
Screening COc1ccc(/C=N/n2cnc3c([nH]c4ccc(C)cc43)c2=O)cc1CN1CCCC1 returned UPR XBP1 act 7, CSC inhib 0, UPR CHOP act 5, Beta apoptosis 14, T cruzi inh 14 and Mdm2-MdmX inh 19.
Screening CCn1ccnc1C(O)(c1ccccc1)c1ccccc1 returned UPR XBP1 act -4, CSC inhib -16, UPR CHOP act 2, Beta apoptosis -8, T cruzi inh 0 and Mdm2-MdmX inh 14.
For CCCCn1c(=N)n(CC(O)COc2ccc(C)cc2)c2ccccc21 (stereo not drawn) the results were UPR XBP1 act -1, CSC inhib 16, UPR CHOP act 0, Beta apoptosis 18, T cruzi inh 27, Mdm2-MdmX inh 58* and Mdm2-MdmX conf 31.
`O=C(CN1C(=O)/C(=C\c2ccc(F)cc2)Oc2ccccc21)N1CCN(c2ccccn2)CC1` gave UPR XBP1 act 19, CSC inhib 5, UPR CHOP act 6, Beta apoptosis -2, T cruzi inh -5, Mdm2-MdmX inh 79*, Mdm2-MdmX conf 32 and FLuc counter 79*.
`CCOC(=O)c1c(NC(C)=O)sc2c(OCC(O)CN(CC)CC)c(Br)ccc12` (stereo not drawn) gave UPR XBP1 act 0, CSC inhib 25, UPR CHOP act -1, Beta apoptosis 27, T cruzi inh 48, Mdm2-MdmX inh 85* and Mdm2-MdmX conf 28.
For Cc1cccc2c1-c1sc(C(=O)NCCCN3CCCC(C)C3)cc1CO2 (stereo not drawn) the results were UPR XBP1 act 2, CSC inhib 12, UPR CHOP act 1, Beta apoptosis 14, T cruzi inh 14, Mdm2-MdmX inh 67*, Mdm2-MdmX conf 49* and FLuc counter 59*.
`CCCN1C(=O)/C(=C/c2c(N3CCNC(=O)C3CC(=O)OCC)nc3c(C)cccn3c2=O)SC1=S` (stereo not drawn) gave UPR XBP1 act -1, CSC inhib 50, UPR CHOP act 7, Beta apoptosis 6, T cruzi inh 22, Mdm2-MdmX inh 74*, Mdm2-MdmX conf 68* and FLuc counter 74*.
Screening OC(c1cccc(Cl)c1)c1nccc2ccccc12 (stereo not drawn) returned UPR XBP1 act -3, CSC inhib -4, UPR CHOP act -1, Beta apoptosis -11, T cruzi inh -8 and Mdm2-MdmX inh 10.
`CC(=O)c1ccc(/C=C/c2nc3ccccc3n2C)o1` gave UPR XBP1 act 1, CSC inhib -3, UPR CHOP act 2, Beta apoptosis -2, T cruzi inh 0 and Mdm2-MdmX inh -48.
Screening CC(=O)Nc1ccc(NC(=O)C(C)OC(=O)c2c(NC(C)=O)sc(C)c2C)cc1 (stereo not drawn) returned UPR XBP1 act 1, CSC inhib 12, UPR CHOP act 0, Beta apoptosis -4 and Mdm2-MdmX inh 22.
Screening COc1cc(-c2ccc3sc(-c4ccsc4)c(C#CCO)c3c2)cc(OC)c1OC returned UPR XBP1 act 1, CSC inhib -17, UPR CHOP act 5, Beta apoptosis 6, Mdm2-MdmX inh 74*, Mdm2-MdmX conf 39 and FLuc counter 69*.
Cn1c(=O)[nH]c(=O)c2c1nc(N1CCN(c3ccccc3)CC1)n2CCSc1ncccn1 was read as UPR XBP1 act 3, UPR CHOP act 4, Beta apoptosis -7, T cruzi inh -1, Mdm2-MdmX inh 54* and Mdm2-MdmX conf 24.
For COC(=O)/C(=C\Nc1ccc(Cl)cc1Cl)NC(=O)c1ccc(OC)cc1 the results were UPR XBP1 act 0, CSC inhib 71, UPR CHOP act 2, Beta apoptosis 29, T cruzi inh 26, Mdm2-MdmX inh 52*, Mdm2-MdmX conf 43* and FLuc counter 70*.
O=C(c1ccco1)N1CCN(c2ncnc3c2[nH]c2ccccc23)CC1 was read as UPR XBP1 act 1, UPR CHOP act 2, T cruzi inh -5 and Mdm2-MdmX inh 10.
CCc1ccc(-c2cc(C(F)(F)F)n3nc(C(=O)Nc4c(C)nn(Cc5ccccc5Cl)c4C)cc3n2)s1 was read as UPR XBP1 act 0, UPR CHOP act 0, Beta apoptosis 19, T cruzi inh 12 and Mdm2-MdmX inh 14.
